From ChEMBL document CHEMBL1139840, “Design and synthesis of glycoside inhibitors of glioma and melanoma growth” (2007)

How the values were obtained:
A-375 = experiment: Antimitotic activity against human A375 cells by [3H]thymidine incorporation assay; type: functional; conditions: A-375, 24 h, read-out: ID50 (the source's name)
In short: (§1)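 Cells seeded at 1 × 10⁴/well in DMEM with 10% FCS and left 6 h to attach, then serum-starved 36 h. Compounds added in DMEM with 1% FCS, in triplicate, for 24 h. A 6 h [³H]thymidine pulse (0.5 µCi/well) followed, then SDS lysis and scintillation counting. % inhibition was scaled between 10% FCS (high) and serum-free (low) controls. ID₅₀ came from sigmoidal fits of triplicate dose-response data.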

C6 = experiment: Antimitotic activity against rat C6 cells by [3H]thymidine incorporation assay; type: functional; conditions: C6, 24 h, read-out: ID50 (the source's name); in short: as §1
[1] = Antimitotic activity against human U373 cells by [3H]thymidine incorporation assay; type: functional, U-373MG ATCC; conditions: U373 MG, read-out: ID50 (the source's name)
[2] = Antimitotic activity against rat stromal cells by [3H]thymidine incorporation assay; type: functional; conditions: read-out: ID50 (the source's name)

Row | SMILES | IC50 (A-375) [µM] | IC50 (C6) [µM] | IC50 [1] [µM] | IC50 [2] [µM]
1 | C=CCCC(=O)N[C@H]1[C@@H](OCCc2ccccc2)O[C@H](COS(=O)(=O)O)[C@@H](O)[C@@H]1O | > 50 | > 50 | > 50 | –
2 | C=CCCC(=O)N[C@H]1[C@@H](OCCc2ccccc2)O[C@H](CO)[C@@H](O)[C@@H]1O | > 50 | > 50 | > 50 | –
3 | C=CCCC(=O)N[C@H]1[C@@H](OCCc2ccccc2)O[C@H](CO)[C@@H](O)[C@@H]1OS(=O)(=O)O | > 50 | > 50 | > 50 | –
4 | CCCCCCCCO[C@H]1O[C@H](CO)[C@@H](O)[C@H](O)[C@H]1NC(C)=O | > 50 | > 50 | > 50 | –
5 | CCCCCCCCCCCCCCCCO[C@H]1O[C@H](COCC(CO)(CO)CO)[C@@H](O)[C@H](O)[C@H]1NC(=O)CCCC | 17 | 18.3 | 27.3 | –
6 | CCCCCCCCCCCCCCCCO[C@H]1O[C@H](COCC(O)CO)[C@@H](O)[C@H](O)[C@H]1NC(=O)CCCCCCCCCCCCCCC (mixture of isomers) | 9.3 | 2.6 | 3.3 | –
7 | CCCCCCCCO[C@H]1O[C@H](CO)[C@@H](O)[C@H](O)[C@H]1NC(=O)c1ccccc1 | > 50 | > 50 | > 50 | –
8 | CCCCCCCC/C=C\CCCCCCCCO[C@H]1O[C@H](CO)[C@@H](O)[C@H](O)[C@H]1NC(C)=O | 4.8 | 1.3 | 4.6 | 10
9 | CC(=O)N[C@H]1[C@@H](OCCc2ccccc2)O[C@H](CO)[C@@H](O)[C@@H]1O | > 50 | > 50 | > 50 | –
10 | CCCCCCCCCCCCCCCCO[C@H]1O[C@H](CO)[C@@H](O)[C@H](O)[C@H]1NC(C)=O | 29.3 | 13 | > 50 | –
11 | CCCCCCCCCCCCCCCCO[C@H]1O[C@H](COC[C@H](O)CO)[C@@H](O)[C@H](O)[C@H]1NC(=O)CCCC | 2.2 | – | 4.9 | –
12 | CC(=O)N[C@H]1[C@@H](OCCCCc2ccccc2)O[C@H](CO)[C@@H](O)[C@@H]1O | > 50 | > 50 | > 50 | –
13 | CCCCCCCC/C=C\CCCCCCCC(=O)N[C@H]1[C@@H](OCCCCCCCC)O[C@H](COS(=O)(=O)O)[C@@H](O)[C@@H]1O | 15.6 | 5.6 | 12.6 | –
14 | CCCCC(=O)N[C@H]1[C@@H](OCCc2ccccc2)O[C@H](COCC(O)CO)[C@@H](O)[C@@H]1O (mixture of isomers) | > 50 | > 50 | > 50 | –
15 | CCCCCCCC/C=C\CCCCCCCCO[C@H]1O[C@H](CO)[C@@H](O)[C@H](OS(=O)(=O)O)[C@H]1NC(C)=O | 2.1 | 12.3 | 9.6 | –
16 | CCCCCCCCCCCCCCCCO[C@H]1O[C@H](COC[C@@H](O)CO)[C@@H](O)[C@H](O)[C@H]1NC(=O)CCCC | 3.4 | – | 5.6 | –
17 | CCCCCCCC/C=C\CCCCCCCC(=O)N[C@H]1[C@@H](OCCCCCCCC)O[C@H](COCC(CO)(CO)CO)[C@@H](O)[C@@H]1O | 13.3 | 11.9 | 20.6 | –
18 | CCCCCCCC/C=C\CCCCCCCCO[C@H]1O[C@H](COS(=O)(=O)O)[C@@H](O)[C@H](O)[C@H]1NC(C)=O | 0.6 | 13 | 13 | 40
19 | CCCCCCCCCCCCCCCCO[C@H]1O[C@H](COCC(O)CO)[C@@H](O)[C@H](O)[C@H]1NC(=O)CCCC (stereo not given in full) | 3 | – | 4.6 | –
20 | CCCCCCCCCCCCCCCCO[C@H]1O[C@H](COCC(CO)(CO)COS(=O)(=O)O)[C@@H](O)[C@H](O)[C@H]1NC(=O)CCCC | 2.3 | 11 | 3.2 | –
21 | CC(=O)N[C@H]1[C@@H](OCc2ccccc2)O[C@H](CO)[C@@H](O)[C@@H]1O | > 50 | > 50 | > 50 | –
22 | C=CCCC(=O)N[C@H]1[C@@H](OCCCCCCCCCCCCCCCC)O[C@H](CO)[C@@H](O)[C@@H]1OS(=O)(=O)O | 7.2 | 22.6 | 33 | –
23 | CCCCCCCC/C=C\CCCCCCCC(=O)N[C@H]1[C@@H](OCCCCCCCC)O[C@H](CO)[C@@H](O)[C@@H]1O | 6 | 12 | 13.3 | –
24 | CCCCC(=O)N[C@H]1[C@@H](OCCc2ccccc2)O[C@H](COCC(CO)(CO)CO)[C@@H](O)[C@@H]1O | > 50 | > 50 | > 50 | –
25 | C=CCCC(=O)N[C@H]1[C@@H](OCCCCCCCCCCCCCCCC)O[C@H](CO)[C@@H](O)[C@@H]1O | > 50 | > 50 | > 50 | –
26 | CCCCC(=O)N[C@H]1[C@@H](OCCc2ccccc2)O[C@H](COCC(CO)(CO)COS(=O)(=O)O)[C@@H](O)[C@@H]1O | 9.3 | 8.6 | 6.7 | –
27 | CCCCCCCC/C=C\CCCCCCCC(=O)N[C@H]1[C@@H](OCCCCCCCC)O[C@H](CO)[C@@H](O)[C@@H]1OS(=O)(=O)O | 16 | 5.4 | 15.6 | –
